pIC50: −log10 of the molar value.
Columns and labels:
recombinant human HDAC 1 = recombinant human HDAC 1 (Homo sapiens, UniProt Q13547); assay: HDAC enzyme inhibition assay, HDAC1; format: biochemical; conditions: read-out: In vitro IC50, HD1, NI = no inhibition up to 10 mM tested
Outline: (§1)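 Recombinant human enzyme incubated at 37°C for 30 min in HDAC assay buffer with 5 μg BSA and fluorogenic substrate 3 (10 μM). Double-strength developer was then added for 20 min at room temperature, and fluorescence was read at ex 360/em 460 nm. The six-point concentration series was run in duplicate. Activity was taken as (F−Fb)/(Ft−Fb), with no-inhibitor as 100% and no-enzyme as 0%, and IC50 came from a sigmoidal nonlinear fit.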

recombinant human HDAC 2 = recombinant human HDAC 2 (Homo sapiens, UniProt Q92769); assay: HDAC enzyme inhibition assay, HDAC2; format: biochemical; conditions: read-out: In vitro IC50, HD2
Outline: as §1

recombinant human HDAC 3 = recombinant human HDAC 3 (Homo sapiens, UniProt O15379); assay: HDAC enzyme inhibition assay, HDAC3; format: biochemical; conditions: read-out: In vitro IC50, HD3
Outline: as §1

recombinant human HDAC 8 = target: T1, recombinant human HDAC 8 (Homo sapiens, UniProt Q9BY41); assay: HDAC enzyme inhibition assay, HDAC8; format: biochemical; conditions: read-out: In vitro IC50, HD8
T1 sequence (Q9BY41 1-377): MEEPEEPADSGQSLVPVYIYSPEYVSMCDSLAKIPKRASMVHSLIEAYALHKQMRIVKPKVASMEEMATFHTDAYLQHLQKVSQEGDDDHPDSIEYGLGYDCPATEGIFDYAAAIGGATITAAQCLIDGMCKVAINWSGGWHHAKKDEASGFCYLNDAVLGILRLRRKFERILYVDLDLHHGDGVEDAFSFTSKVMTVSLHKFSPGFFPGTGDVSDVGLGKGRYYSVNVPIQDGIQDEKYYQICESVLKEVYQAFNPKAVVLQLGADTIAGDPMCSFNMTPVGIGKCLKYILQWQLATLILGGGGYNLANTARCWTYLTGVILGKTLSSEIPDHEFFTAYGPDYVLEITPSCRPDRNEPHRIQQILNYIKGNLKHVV
Outline: as §1

[1] = target: T2, recombinant human HDAC 10 (Homo sapiens, UniProt Q969S8); assay: HDAC enzyme inhibition assay, HDAC10; format: biochemical; conditions: read-out: In vitro IC50, HD10
T2 sequence (Q969S8 1-669): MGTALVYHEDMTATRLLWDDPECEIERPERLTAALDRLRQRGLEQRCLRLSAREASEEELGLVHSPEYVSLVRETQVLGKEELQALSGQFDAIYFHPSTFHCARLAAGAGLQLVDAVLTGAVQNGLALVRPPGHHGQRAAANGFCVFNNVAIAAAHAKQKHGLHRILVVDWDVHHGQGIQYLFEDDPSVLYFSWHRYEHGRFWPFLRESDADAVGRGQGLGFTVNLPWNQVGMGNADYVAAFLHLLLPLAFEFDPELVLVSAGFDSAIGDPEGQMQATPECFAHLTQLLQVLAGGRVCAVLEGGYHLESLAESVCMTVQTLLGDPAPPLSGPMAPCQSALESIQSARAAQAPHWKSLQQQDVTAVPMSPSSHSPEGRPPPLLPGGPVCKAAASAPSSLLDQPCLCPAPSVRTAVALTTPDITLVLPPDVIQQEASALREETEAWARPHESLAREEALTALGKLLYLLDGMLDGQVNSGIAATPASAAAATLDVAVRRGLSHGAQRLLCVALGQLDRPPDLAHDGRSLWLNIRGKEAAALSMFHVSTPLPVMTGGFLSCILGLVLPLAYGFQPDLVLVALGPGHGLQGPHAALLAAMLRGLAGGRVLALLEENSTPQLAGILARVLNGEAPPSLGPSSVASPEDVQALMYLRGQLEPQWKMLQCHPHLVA
Outline: as §1

[2] = target: T3, recombinant human HDAC 11 (Homo sapiens, UniProt Q96DB2); assay: HDAC enzyme inhibition assay, HDAC11; format: biochemical; conditions: read-out: In vitro IC50, HD11
T3 sequence (Q96DB2 1-347): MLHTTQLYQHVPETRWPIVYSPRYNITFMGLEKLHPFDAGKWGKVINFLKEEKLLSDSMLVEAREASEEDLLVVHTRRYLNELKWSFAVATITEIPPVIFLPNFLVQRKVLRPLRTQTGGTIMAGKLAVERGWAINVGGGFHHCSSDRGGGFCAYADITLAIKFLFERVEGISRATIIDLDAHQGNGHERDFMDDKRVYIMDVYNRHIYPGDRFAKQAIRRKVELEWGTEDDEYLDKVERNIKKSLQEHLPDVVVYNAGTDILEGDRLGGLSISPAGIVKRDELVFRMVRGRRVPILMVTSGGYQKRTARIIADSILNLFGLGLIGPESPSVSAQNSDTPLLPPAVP
Outline: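 Recombinant human enzyme incubated for 60 min at 37°C in HDAC assay buffer containing 5 μg BSA and substrate 3 at 10 μM. Developer (double strength) was added for 20 min at room temperature, and fluorescence was read at 360/460 nm. Six concentrations were tested in duplicate. Percent activity was normalised between no-inhibitor (100%) and no-enzyme (0%) wells, and IC50 came from sigmoidal nonlinear regression.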

[3] = test system: hippocampal histone H3 and H4 acetylation; assay: Brain/hippocampal histone acetylation after i.p. injection; format: in vivo, Long-Evans rats
contextual fear memory = assay: Contextual fear conditioning, 24 hr retention; format: in vivo, Long-Evans rats; conditions: 1.2 g/kg i.p. 1 hr prior to CFC training

Chain of recombinant human HDAC 3 (O15379 whole entry): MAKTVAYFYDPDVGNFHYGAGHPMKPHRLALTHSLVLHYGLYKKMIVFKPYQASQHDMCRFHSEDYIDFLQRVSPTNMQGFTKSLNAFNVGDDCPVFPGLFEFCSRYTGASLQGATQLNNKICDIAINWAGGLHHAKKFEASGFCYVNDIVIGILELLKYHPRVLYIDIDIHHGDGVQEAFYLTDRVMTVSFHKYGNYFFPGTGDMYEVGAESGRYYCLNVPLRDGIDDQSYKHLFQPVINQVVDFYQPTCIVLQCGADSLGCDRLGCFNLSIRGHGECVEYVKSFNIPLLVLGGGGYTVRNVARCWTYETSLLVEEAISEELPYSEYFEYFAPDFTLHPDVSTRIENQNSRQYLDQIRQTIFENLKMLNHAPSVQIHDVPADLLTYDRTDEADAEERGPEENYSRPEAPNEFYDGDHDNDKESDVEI
Chain of recombinant human HDAC 3 (Q9Y618 395-489 partner limits assumed): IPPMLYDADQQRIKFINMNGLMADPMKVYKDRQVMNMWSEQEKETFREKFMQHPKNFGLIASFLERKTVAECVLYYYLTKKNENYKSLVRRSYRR
Chain of recombinant human HDAC 1 (Q13547 whole entry): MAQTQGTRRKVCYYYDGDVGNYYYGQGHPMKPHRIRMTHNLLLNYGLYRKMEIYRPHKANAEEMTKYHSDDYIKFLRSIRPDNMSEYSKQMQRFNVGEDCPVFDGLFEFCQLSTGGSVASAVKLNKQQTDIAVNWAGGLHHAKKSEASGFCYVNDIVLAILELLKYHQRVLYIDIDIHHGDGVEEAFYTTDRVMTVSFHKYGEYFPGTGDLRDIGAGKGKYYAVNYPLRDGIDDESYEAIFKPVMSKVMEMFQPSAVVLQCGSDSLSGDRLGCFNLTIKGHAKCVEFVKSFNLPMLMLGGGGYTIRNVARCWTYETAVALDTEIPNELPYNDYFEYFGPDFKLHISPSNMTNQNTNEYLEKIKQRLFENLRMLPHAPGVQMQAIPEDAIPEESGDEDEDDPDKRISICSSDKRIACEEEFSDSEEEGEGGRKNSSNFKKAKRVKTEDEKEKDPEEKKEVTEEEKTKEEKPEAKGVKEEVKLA
Chain of recombinant human HDAC 2 (Q92769 whole entry): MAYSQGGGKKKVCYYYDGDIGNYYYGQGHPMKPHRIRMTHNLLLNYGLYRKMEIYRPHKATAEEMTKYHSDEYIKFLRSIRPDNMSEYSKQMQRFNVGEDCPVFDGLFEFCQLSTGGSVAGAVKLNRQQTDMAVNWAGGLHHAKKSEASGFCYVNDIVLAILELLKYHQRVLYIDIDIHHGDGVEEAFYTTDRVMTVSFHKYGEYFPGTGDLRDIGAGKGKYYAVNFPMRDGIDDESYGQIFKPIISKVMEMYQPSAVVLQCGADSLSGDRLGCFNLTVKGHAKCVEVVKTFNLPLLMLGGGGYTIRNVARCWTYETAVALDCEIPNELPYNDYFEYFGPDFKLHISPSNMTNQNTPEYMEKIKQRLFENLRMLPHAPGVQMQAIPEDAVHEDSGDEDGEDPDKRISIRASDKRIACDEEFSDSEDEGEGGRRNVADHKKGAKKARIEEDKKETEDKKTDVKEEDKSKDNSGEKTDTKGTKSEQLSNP

CCCC(=O)[O-].[Na+] [NaB, sodium butyrate]
pIC50 (recombinant human HDAC 1): 3.48 | pIC50 (recombinant human HDAC 2): 3.93 | pIC50 (recombinant human HDAC 3): 3.90 | pIC50 (recombinant human HDAC 8): 3.21 | pIC50 [1]: 3.27 | pIC50 [2]: 3.25 | histone H3 and H4 acetylation in whole hippocampus, 30 min ([3]; 30 min after 1.2 g/kg i.p.): increasing at 30 min relative to vehicle | histone H3 and H4 acetylation in whole hippocampus, 60 min ([3]; 60 min after 1.2 g/kg i.p.): returning to baseline levels | mean freezing at 24 hr retention test (contextual fear memory): 12.73 s | retention of contextual fear memory at 24 hr (contextual fear memory): failed to enhance retention
